Holding throughout (type): functional, cell-based
The test system of one test is HT-29. The test can be described thus: Cytotoxicity against human HT29 cells after 72 hrs by SRB assay. To be noted: HT-29, 72 h. Summed up:
(§1)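 Adherent tumour cells seeded 24 h before treatment, then exposed continuously to a range of compound concentrations for 72 h. Cells were then fixed and stained with sulforhodamine B to read growth, and IC50 values were derived from the concentration series.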

For the next test, the system named is A549. The test can be described thus: Cytotoxicity against human A549 cells after 72 hrs by SRB assay. To be noted: A549, 72 h. In outline:
as §1
Background: In SRB staining, fixed cells bind dye roughly in proportion to their protein.

For another test, the system named is K562. The test can be described thus: Cytotoxicity against human K562 cells after 72 hrs by SRB assay. The following applies: K562, 72 h.

Experimental findings from ChEMBL document CHEMBL1157325, “7alpha,20-epoxy-ent-kauranoids from Isodon parvifolius” (J Nat Prod, 2006) are described below.

As a reminder, the IC50 is the concentration that inhibits the measured activity by half. Low values mean inhibition by little substance, high ones a need for much substance. In the case of `C=C1C(=O)[C@]23C[C@H]1[C@@H](O)C=C2[C@@]12CO[C@@]3(O)[C@@H](O)[C@@H]1C(C)(C)CC[C@@H]2O` [PARVIFOLINE F], the IC50 in the test with HT-29, with A549 and with K562 was over 100 µM in each case.
Turning to `C=C1C(=O)[C@]23[C@H](O)[C@H]1CC[C@H]2[C@@]12CO[C@@]3(O)[C@@H](O)[C@@H]1[C@@](C)(CO)CC[C@@H]2O` [PARVIFOLINE D], the IC50 in the test on HT-29, in the test on A549 and with K562 was over 100 µM throughout.
In the test on K562, `C=C1C(=O)[C@]23C[C@H]1CC[C@H]2[C@@]12CO[C@@]3(O)[C@@H](O)[C@@H]1[C@@](C)(CO)CC[C@@H]2O` [PARVIFOLINE C] registered a half-inhibitory concentration (IC50) of 13.8 µM.
Regarding `C=C1C(=O)[C@]23C[C@H]1C[C@H](OC(C)=O)[C@H]2[C@@]12CO[C@@]3(O)[C@@H](O)[C@@H]1C(C)(C)CC[C@@H]2O` [PARVIFOLINE H], the IC50 in the test on HT-29, in the test on A549 and in the test on K562 was over 100 µM in each case.
For `COC[C@H]1C(=O)[C@]23C[C@H]1C[C@H](OC(C)=O)[C@H]2[C@@]12CO[C@@]3(O)[C@@H](O)[C@@H]1C(C)(C)CC[C@@H]2O` [PARVIFOLINE J], the IC50 in the test on HT-29, with A549 and with K562 was over 100 µM in each case.
Consider `C=C1C(=O)[C@]23C[C@H]1C[C@H](O)[C@H]2[C@@]12CO[C@@]3(O)[C@@H](O)[C@@H]1C(C)(C)CC[C@@H]2OC(C)=O` [PARVIFOLINE I], for which the 50% inhibitory concentration (IC50) in the test on HT-29, in the test on A549 and with K562 was over 100 µM each time.
As for `C=C1[C@@H]2C[C@@H](OC(C)=O)[C@H]3[C@@]45CO[C@@](O)(C(=O)[C@@H]4C(C)(C)CC[C@@H]5OC(C)=O)[C@]3(C2)[C@@H]1OC(C)=O` [PARVIFOLINE G], the IC50 in the test on HT-29, in the test on A549 and in the test on K562 was over 100 µM each time.
